{"data": "Results collected from several papers", "target": "3-phosphoinositide-dependent protein kinase 1 (PDPK1, Homo sapiens, UniProt O15530)", "Sequence (O15530 1-556, as in one of the studies)": "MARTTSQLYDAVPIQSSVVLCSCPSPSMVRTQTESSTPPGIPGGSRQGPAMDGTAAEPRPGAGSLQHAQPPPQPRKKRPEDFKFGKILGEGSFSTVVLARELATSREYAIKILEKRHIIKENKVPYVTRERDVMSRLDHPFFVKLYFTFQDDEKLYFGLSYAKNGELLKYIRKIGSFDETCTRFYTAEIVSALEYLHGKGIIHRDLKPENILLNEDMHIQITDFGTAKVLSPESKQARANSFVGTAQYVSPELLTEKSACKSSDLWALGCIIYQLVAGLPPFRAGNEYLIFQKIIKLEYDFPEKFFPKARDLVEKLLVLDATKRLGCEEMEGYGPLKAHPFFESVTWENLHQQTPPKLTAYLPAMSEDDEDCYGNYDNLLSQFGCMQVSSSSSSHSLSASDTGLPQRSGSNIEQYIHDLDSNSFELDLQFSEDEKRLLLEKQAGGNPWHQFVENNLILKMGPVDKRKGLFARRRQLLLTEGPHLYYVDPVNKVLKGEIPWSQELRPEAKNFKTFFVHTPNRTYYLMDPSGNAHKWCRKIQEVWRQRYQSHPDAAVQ", "note": "Each line is one published result; the experiments were not run side by side."}
{"SMILES": "Cc1c(-c2ccccc2)oc2c(C(=O)OCCN3CCCCC3)cccc2c1=O", "read-out": "cell-free assay", "technique": "competition with immobilised ligand", "concentration": "0.1 µM", "remaining binding": "100%"}
{"SMILES": "O=C(NCC1CCOCC1)c1n[nH]cc1NC(=O)c1c(F)cccc1F", "read-out": "binding", "technique": "competition with immobilised ligand", "concentration": "1 µM", "remaining binding": "100%"}
{"SMILES": "COc1cnc(Nc2cccc(S(N)(=O)=O)c2)nc1N1CCN(c2ccccc2)C(=O)C1", "read-out": "binding", "technique": "competition with immobilised ligand", "concentration": "1 µM", "remaining binding": "100%"}
{"SMILES": "COc1ccc2c(c1)O[C@H](c1ccc(OC)c(OC)c1)C[C@@H]2NC(=O)C1(c2ccc3c(c2)OC(F)(F)O3)CC1", "read-out": "cell-free assay", "technique": "competition with immobilised ligand", "concentration": "1 µM", "remaining binding": "100%"}
{"SMILES": "CS(=O)(=O)CCNCc1ccc(-c2ccc3ncnc(Nc4ccc(OCc5cccc(F)c5)c(Cl)c4)c3c2)o1", "read-out": "cell-free assay", "technique": "competition with immobilised ligand", "concentration": "10 µM", "remaining binding": "100%"}
{"SMILES": "CCN1CCN(Cc2ccc(C(=O)Nc3ccc(C)c(Oc4ccc5c(c4)CC(=O)N5)c3)cc2C(F)(F)F)CC1", "read-out": "binding", "technique": "competition with immobilised ligand", "concentration": "1 µM", "remaining binding": "100%"}
{"SMILES": "c1cncc(-c2cccc(Nc3nccc(NC4CCCCC4)n3)c2)c1", "read-out": "binding", "technique": "competition with immobilised ligand", "concentration": "10 µM", "remaining binding": "100%"}
{"SMILES": "COc1ccc2cc(OCC3(C(=O)O)CN(C(=O)c4ccc(F)cc4)C3)ccc2c1", "read-out": "cell-free assay", "technique": "competition with immobilised ligand", "concentration": "1 µM", "remaining binding": "100%"}
{"SMILES": "COc1ccnn2ncc(-c3ccnc(N(C)C)n3)c12", "read-out": "binding", "concentration": "1 µM", "remaining binding": "100%"}
{"SMILES": "CCN(CC)CCNC(=O)c1c(C)[nH]c(/C=C2\\C(=O)Nc3ccc(F)cc32)c1C", "read-out": "cell-free assay", "technique": "competition with immobilised ligand", "concentration": "0.1 µM", "remaining binding": "100%"}
{"SMILES": "CN(c1nccc(-c2cnn3ncccc23)n1)C1CC1", "read-out": "binding", "concentration": "1 µM", "remaining binding": "100%"}
{"SMILES": "C=CC(=O)N1CCC(C(=O)NCC(=O)N2CCN(c3nc(-c4cnc(N)nc4C(F)F)nc(N4CCOCC4)n3)CC2)CC1", "read-out": "binding", "technique": "competition with immobilised ligand", "concentration": "1 µM", "remaining binding": "93%"}
{"SMILES": "O=C(Nc1cccnn1)N1CC(C/C=C/c2cncc(Oc3ccc(C(F)(F)F)cn3)n2)C1", "read-out": "cell-free assay", "technique": "competition with immobilised ligand", "concentration": "1 µM", "remaining binding": "97%"}
{"SMILES": "N[C@H]1CCN(c2nccc(-c3cnn4ncccc34)n2)C1", "read-out": "binding", "concentration": "1 µM", "remaining binding": "97%"}
{"SMILES": "C[C@@H]1CN(c2ccc3ncc(-c4ccc5[nH]nc(C6CC6)c5c4)n3n2)C[C@H](C)O1", "read-out": "binding", "technique": "competition with immobilised ligand", "concentration": "0.5 µM", "remaining binding": "100%"}
{"SMILES": "Cc1cnc(Nc2ccc(C(=O)N3CCC(N4CCCC4)CC3)cc2)nc1-c1cc2ccccc2s1", "read-out": "binding", "technique": "competition with immobilised ligand", "concentration": "1 µM", "remaining binding": "72%"}
{"SMILES": "CNC(=O)c1cc(Oc2ccc(NC(=O)Nc3ccc(Cl)c(C(F)(F)F)c3)cc2)ccn1", "read-out": "cell-free assay", "technique": "competition with immobilised ligand", "concentration": "10 µM", "remaining binding": "85%"}
{"SMILES": "O=C(c1ccc(Nc2nccc(-c3cc4ccccc4s3)n2)cc1)N1CCC(N2CCCC2)CC1", "read-out": "binding", "technique": "competition with immobilised ligand", "concentration": "1 µM", "remaining binding": "100%"}
{"SMILES": "Cc1ccc(NC(=O)c2ccc(CN3CCN(C)CC3)cc2)cc1Nc1nccc(-c2cccnc2)n1", "read-out": "cell-free assay", "technique": "competition with immobilised ligand", "concentration": "0.1 µM", "remaining binding": "100%"}
{"SMILES": "C[C@H]1CCN(c2nccc(-c3cnn4ncccc34)n2)C1", "read-out": "binding", "concentration": "1 µM", "remaining binding": "100%"}
{"SMILES": "CCCCN(CCCC)C(=O)CN1C[C@@H](c2cc(OC)c3c(c2)OCO3)[C@H](C(=O)O)[C@H]1CC(C)(C)CCC", "read-out": "cell-free assay", "technique": "competition with immobilised ligand", "concentration": "1 µM", "remaining binding": "77.3%"}
{"SMILES": "COc1cnc(Nc2cccc(S(N)(=O)=O)c2)nc1N1CCN(c2ccccc2)CC1", "read-out": "binding", "technique": "competition with immobilised ligand", "concentration": "1 µM", "remaining binding": "100%"}
{"SMILES": "c1cnn2ncc(-c3ccnc(N4CCC45COC5)n3)c2c1", "read-out": "binding", "concentration": "1 µM", "remaining binding": "98%"}
{"SMILES": "Cn1cc(Cl)c2c(Oc3c(F)cc(Nc4cc(Cl)nc(N)n4)cc3F)ccnc21", "read-out": "cell-free assay", "technique": "competition with immobilised ligand", "concentration": "0.1 µM", "remaining binding": "61%"}
{"SMILES": "COc1ncc2cc3ccccc3nc2c1C#N", "read-out": "cell-free assay", "technique": "competition with immobilised ligand", "concentration": "5 µM", "remaining binding": "88%"}
{"SMILES": "Cc1nc(Cc2cccc(C(F)(F)F)c2)sc1-c1ccc(C(N)=O)nc1", "read-out": "cell-free assay", "technique": "competition with immobilised ligand", "concentration": "1 µM", "remaining binding": "82%"}
{"SMILES": "Cc1nc(Nc2ncc(C(=O)Nc3c(C)cccc3Cl)s2)cc(N2CCN(CCO)CC2)n1", "read-out": "cell-free assay", "technique": "competition with immobilised ligand", "concentration": "10 µM", "remaining binding": "100%"}
{"SMILES": "FC(F)(F)Oc1cccc(-c2cnc3ccc(-c4ccncc4)nn23)c1", "read-out": "cell-free assay", "technique": "competition with immobilised ligand", "concentration": "5 µM", "remaining binding": "90%"}
{"SMILES": "O=C(c1ccc(Nc2ncc(Cl)c(-c3ccc(Cl)s3)n2)cc1)N1CCC(N2CCCC2)CC1", "read-out": "binding", "technique": "competition with immobilised ligand", "concentration": "1 µM", "remaining binding": "82%"}
{"SMILES": "CNC(=O)Nc1ccc2c(c1)CC[C@@]21OC(=O)N(CC(=O)N(Cc2ccc(F)cc2)[C@@H](C)C(F)(F)F)C1=O", "read-out": "cell-free assay", "technique": "competition with immobilised ligand", "concentration": "1 µM", "remaining binding": "88%"}
{"SMILES": "CCN(CC)Cc1cc(Nc2ccnc3cc(Cl)ccc23)ccc1O", "read-out": "cell-free assay", "technique": "competition with immobilised ligand", "concentration": "10 µM", "remaining binding": "93%"}
{"SMILES": "CN(C)c1ncc(F)c(-c2cnn3ncccc23)n1", "read-out": "binding", "concentration": "1 µM", "remaining binding": "99%"}
{"SMILES": "NS(=O)(=O)c1cc(NC(=O)C2(c3ccccc3Cl)CC2)ccc1Oc1cccc(Cl)c1", "read-out": "cell-free assay", "technique": "competition with immobilised ligand", "concentration": "1 µM", "remaining binding": "85%"}
{"SMILES": "CN1CC[C@H](c2c(O)cc(O)c3c(=O)cc(-c4ccccc4Cl)oc23)[C@H](O)C1", "read-out": "cell-free assay", "technique": "competition with immobilised ligand", "concentration": "0.1 µM", "remaining binding": "100%"}
